The test system of series [1] is Clostridium botulinum. As to the kind of experiment: Zinc chelating activity mediated inhibition of Clostridium botulinum BoNT/A1 LC (1 to 425 residues) activity using SNAPtide as substrate at 50 uM incubated with enzyme for 30 mins followed by substrate addition and measured for 20 mins by FRET assay relative to control. Particulars: time 50.0 min. The method, boiled down: (§1)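 Enzyme was truncated BoNT/A1 LC (1–425) at 10 nM final, incubated with compound for 30 min at 25 °C in 40 mM HEPES pH 7.4 with 0.01% Triton X-100. SNAPtide substrate followed at 3.8 µM final. Fluorescence rate (ex 490/em 523 nm) read immediately for 20 min. Technical and experimental triplicate.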

Series [2] relates to Clostridium botulinum. As to the kind of experiment: Zinc chelating activity mediated inhibition of Clostridium botulinum BoNT/A1 LC (1 to 425 residues) activity using SNAPtide as substrate at 1 mM incubated with enzyme for 30 mins followed by substrate addition and measured for 20 mins by FRET assay relative to control. Conditions: time 50.0 min. The method, boiled down: as §1

A short description of series [3]: Zinc chelating activity mediated inhibition of Clostridium botulinum BoNT/A1 LC (1 to 425 residues) activity using SNAPtide as substrate incubated with enzyme for 30 mins followed by substrate addition and measured for 20 mins by FRET assay relative to control. In a few lines:
as §1

Series [4] is described as follows: Zinc chelating activity mediated inhibition of Clostridium botulinum Hall A hyper BoNT/A1activity assessed as inhibition of BoNT/A1-induced neurotoxicity in hIPSC derived GABA neurons by measuring protection against SNAP-25 cleavage incubated for 30 mins post BoNT/A1 addition and measured at 7 hrs post-toxin addition by Western blot analysis. In general terms: In western blotting, separated proteins are transferred to a membrane and probed.

Series [5] has as its system Clostridium botulinum. As to the kind of experiment: Selectivity index, ratio of IC50 for zinc chelation-mediated inhibition of Clostridium botulinum Hall A hyper BoNT/A1 activity assessed as protection against SNAP-25 cleavage in hIPSC-derived GABA neurons to IC50 for zinc chelation-mediated inhibition of Clostridium botulinum BoNT/A1 LC (1 to 425 residues).
A short description of series [6]: Selectivity index, ratio of IC50 for zinc chelation-mediated inhibition of Clostridium botulinum BoNT/A1 LC (1 to 425 residues) to IC50 for MMP19 (unknown origin). In kind it is toxicity.
Series [7] is described as follows: Selectivity index, ratio of IC50 for zinc chelation-mediated inhibition of Clostridium botulinum BoNT/A1 LC (1 to 425 residues) to IC50 for MMP13 (unknown origin). In kind it is toxicity.
Series [8] can be described thus: Selectivity index, ratio of IC50 for zinc chelation-mediated inhibition of Clostridium botulinum BoNT/A1 LC (1 to 425 residues) to IC50 for MMP8 (unknown origin). In kind it is toxicity.
A short description of series [9]: Selectivity index, ratio of IC50 for zinc chelation-mediated inhibition of Clostridium botulinum BoNT/A1 LC (1 to 425 residues) to IC50 for MMP7 (unknown origin). In kind it is toxicity.
Series [10] is described as follows: Selectivity index, ratio of IC50 for zinc chelation-mediated inhibition of Clostridium botulinum BoNT/A1 LC (1 to 425 residues) to IC50 for MMP3 (unknown origin). The format is toxicity.
A short description of series [11]: Selectivity index, ratio of IC50 for zinc chelation-mediated inhibition of Clostridium botulinum BoNT/A1 LC (1 to 425 residues) to IC50 for MMP2 (unknown origin). In kind it is toxicity.
Series [12] can be described thus: Selectivity index, ratio of IC50 for zinc chelation-mediated inhibition of Clostridium botulinum BoNT/A1 LC (1 to 425 residues) to IC50 for MMP1 (unknown origin). In kind it is toxicity.
Series [13] relates to Clostridium botulinum. Description: Competitive active site zinc chelating activity mediated inhibition of Clostridium botulinum BoNT/A1 LC (1 to 425 residues) activity at 0.1 to 10 uM using SNAPtide as substrate incubated with enzyme for 30 mins in presence of DCHA followed by substrate addition and measured for 20 mins by FRET assay. Particulars: dose 0.1-10 µM, time 50.0 min. The method, boiled down: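 BoNT/A1 LC (1–425), 10 nM final, preincubated with compound for 30 min at room temperature in 40 mM HEPES pH 7.4 with 0.01% Triton X-100. SNAPtide added to 3.8 µM final. Fluorescence rate (ex 490/em 523 nm) read for 20 min. Technical and experimental triplicate.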

Calls of active or inactive are those of the source. The calls are words filed in the database; no cut-off is given here.

The compound `Cc1c(O)c(=S)ccn1Cc1cccnc1` registered an inhibition with Clostridium botulinum [1] of 52%. In the series on Clostridium botulinum [2], `O=C(O)c1cccc(C(=O)O)n1` showed an inhibition of more than 95%. Take `Cc1c(O)c(=S)ccn1-c1ccc(F)cc1`: the inhibition with Clostridium botulinum [1] amounted to 37%. Same read-out and setting: for `COc1cccc(Cn2ccc(=S)c(O)c2C)c1` the value was 65%.

`Cc1c(O)c(=S)ccn1CC12CC3CC(CC(C3)C1)C2` displayed an IC50 in series [3] of 4.9 µM. In turn, `Cc1c(O)c(=S)ccn1-c1cc(C(F)(F)F)cc(C(F)(F)F)c1` registered an inhibition in the series on Clostridium botulinum [1] of 0%. With `Cc1c(O)c(=S)ccn1Cc1ccc([N+](=O)[O-])cc1`, the IC50 in series [4] amounted to 100 µM; in series [3], 3 µM.

The compound `Cc1ccc(Cn2ccc(=S)c(O)c2C)cc1` yielded a concentration for half-maximal inhibition (IC50) in series [3] of 5 µM. Compound `COc1ccc(Cn2ccc(=S)c(O)c2C)cc1` displayed an IC50 in [3] of 31.9 µM. Turning to `Cc1c(O)c(=S)ccn1Cc1ccc(-c2ccc(F)c(F)c2)cc1`, the IC50 amounted to 39 µM in [4] and 1.8 µM in series [3]. The compound `Cc1c(O)c(=S)ccn1Cc1ccccc1` yielded an inhibition in the series on Clostridium botulinum [1] of 55%.

In the series on Clostridium botulinum [1], `Cc1c(O)c(=S)ccn1-c1ccc(Nc2ccccc2)cc1` registered an inhibition of 14%. In the case of `c1cnc2c(c1)ccc1cccnc12`, the inhibition with Clostridium botulinum [2] is more than 95%. For `COc1ccc(-n2ccc(=S)c(O)c2C)cc1OC`, the inhibition in the series with Clostridium botulinum [1] was 12%. As for `Cc1c(O)c(=S)ccn1Cc1ccc(Cl)cc1`, in series [3], half-maximal inhibition (IC50) required 11.3 µM. On the same count and under the same terms, for `Cc1c(O)c(=S)ccn1Cc1ccc(Br)cc1` the value was 2.2 µM; for `Cc1c(O)c(=S)ccn1CCc1ccc(Cl)cc1`, 1.9 µM. `Cc1c(O)c(=S)ccn1-c1ccc(F)c(C(F)(F)F)c1` returned an inhibition in the series on Clostridium botulinum [1] of 0%. On to `Cc1c(O)c(=S)ccn1Cc1ccc(-c2ccc(Cl)cc2)cc1`, for which the IC50 in series [4] is 31 µM; in series [3], 1.3 µM. As for `Cc1c(O)c(=S)ccn1Cc1ccc(-c2ccc3c(c2)OCO3)cc1`, the IC50 in series [4] is 51 µM; in series [3], 1.4 µM.

On to `Cc1c(O)c(=S)ccn1CCc1ccccc1`, for which the inhibition in the series on Clostridium botulinum [1] worked out at 48%.

In turn, `Cc1c(O)c(=S)ccn1Cc1ccc(-c2ccc3ccccc3c2)cc1` gave an inhibition in the series with Clostridium botulinum [1] of 60%.

In the case of `Cc1ccc(CCn2ccc(=S)c(O)c2C)cc1C`, inhibition in series [3] was half-maximal at 2.8 µM (IC50). On the same count and under the same terms, for `Cc1c(O)c(=S)ccn1Cc1ccc(Cl)cc1Cl` the value was more than 50 µM. In the case of `COc1ccc(CCn2ccc(=S)c(O)c2C)cc1`, the inhibition with Clostridium botulinum [1] stood at 57%. `COc1ccccc1Cn1ccc(=S)c(O)c1C` registered an inhibition in the series with Clostridium botulinum [1] of 71%. On to `Cc1c(O)c(=S)ccn1CCc1ccc(-c2ccccc2)cc1`, for which the Ratio IC50 with Clostridium botulinum [5] was determined as 7; in series [6] it was 2; in series [7] it was 2; in [8], 2; in series [9] it was 2; in series [10], 2. For the same compound, the “Ratio IC50” value in series [11] and in [12] was 2 each time. Moreover, the IC50 in series [4] is 13 µM; in [3] it was 1.8 µM. Also, in the series with Clostridium botulinum [13], the outcome was Active. Consider `Cc1c(O)c(=S)ccn1CCC12CC3CC(CC(C3)C1)C2`, for which, in series [3], the IC50 was more than 50 µM. As to `COc1cccc(CCn2ccc(=S)c(O)c2C)c1`, the inhibition with Clostridium botulinum [1] stood at 62%. In series [3], `Cc1ccc(CCn2ccc(=S)c(O)c2C)cc1` registered a 50% inhibitory concentration (IC50) of 3.2 µM. In addition, the inhibition with Clostridium botulinum [1] was found to be 81%. Regarding `CCc1c(O)c(=S)ccn1CC`, in the series with Clostridium botulinum [2], the inhibition was more than 95%. `Cc1c(O)c(=S)ccn1-c1ccc(N2CCOCC2)cc1` had an inhibition in the series on Clostridium botulinum [1] of 0%.

With `Cc1c(O)c(=S)ccn1Cc1ccc(-c2ccc(F)cc2)cc1`, the concentration for half-maximal inhibition (IC50) in series [4] came to 33 µM; in series [3] it was 1.4 µM.

Regarding `Cc1c(O)c(=S)ccn1CCc1ccc(Cl)cc1Cl`, the IC50 is 200 µM in [4] and 1.6 µM in series [3]. In turn, `Cc1c(O)c(=S)ccn1C` returned an inhibition in the series on Clostridium botulinum [2] of more than 95%. Regarding `CCOc1ccc(-n2ccc(=S)c(O)c2C)cc1`, in the series on Clostridium botulinum [1], the inhibition is 80%. In the series on Clostridium botulinum [1], `Cc1c(O)c(=S)ccn1-c1ccc(N)cc1` came in with an inhibition of 16%. The compound `CCn1ccc(=S)c(O)c1C` displayed an inhibition in the series on Clostridium botulinum [2] of more than 95%. In the series with Clostridium botulinum [1], `Cc1c(O)c(=S)ccn1Cc1ccc(F)cc1` showed an inhibition of 64%. In turn, `Cc1ccc(CCn2ccc(=S)c(O)c2C)c(C)c1` yielded a 50% inhibitory concentration (IC50) in series [3] of 1.7 µM. With `O=C(O)c1ccc2cccc(O)c2n1`, the inhibition in the series with Clostridium botulinum [2] is more than 95%. Take `Cc1c(O)c(=S)ccn1Cc1ccc(O)cc1`: the half-inhibitory concentration (IC50) in series [3] was more than 50 µM.

Usually inhibition stands for the relative decrease from the control value, in per cent. Higher therefore signals a response far below the control. The IC50 is the midpoint of a concentration-inhibition curve.

(Values after ChEMBL document CHEMBL4673198, “Identification of 3-hydroxy-1,2-dimethylpyridine-4(1H)-thione as a metal-binding motif for the inhibition of botulinum neurotoxin A” (RSC Med Chem, 2021).)
